For 51 molecules, Activity and inhibition results are on record in ChEMBL document CHEMBL4706486, “Usnic acid derivatives as tau-aggregation and neuroinflammation inhibitors” (Eur J Med Chem, 2020).

SMILES strings stand for the structures. Active and inactive are the calls of the source. No cut-off for these calls is given here.

The first data set deals with BV-2. Briefly: Cytotoxicity against mouse BV-2 cells at 20 uM measured after 24 hrs by MTT assay. The format is cell-based. The settings on record: bv-2, 24 h. The method, boiled down: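 Cells in high-glucose DMEM with 10% FBS, 5% CO₂, 37 °C, seeded 3000–5000/well, exposed to compound 24 h. MTT (0.5 mg/mL) 4 h, formazan dissolved in DMSO, absorbance 570 nm (reference 630 nm). Viability as percent of untreated control; mean ± SD, three independent experiments.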
With `CC(=O)C1=C([O-])C=C2Oc3c(C(C)=O)c(O)c(C)c(O)c3[C@]2(C)C1=O.[Na+]`, the Activity result is reported as “Toxic”.

For a further data set, the species on record is Homo sapiens. Briefly: Inhibition of acetyl-PHF6 amide self-aggregation (unknown origin) in pH 7.4 phosphate buffer assessed as decrease in absorbance intensity at 10 uM and 25 degreeC measured immediately after 10 sec vibration per minute for 120 mins under shaking condition by circular dichroism spectroscopy.
Details: not given
The method, boiled down:
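Fresh samples of 100 μM AcPHF6 with 10 μM compound (≤0.1% DMSO) in 50 mM phosphate buffer pH 7.4. 10 s vibration per minute at 25 °C over 120 min. Spectra 260–200 nm, 1 mm quartz cell, 1 nm bandwidth, 50 nm/min scan. Solvent and compound contributions subtracted, converted to Δε per residue, Savitzky-Golay smoothed.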
On the technique in general: Circular dichroism is the unequal absorption of left and right circularly polarised light.
On to `CC(=O)c1c(O)c(C)c(O)c2c1OC1=CC(=O)/C(=C(/C)Nc3ccc(O)cn3)C(=O)[C@@]12C`, for which the inhibition entry is “Active”.

A further data set is filed under the species Homo sapiens. Briefly: Inhibition of acetyl-PHF6 amide self-aggregation (unknown origin) in pH 7.4 phosphate buffer assessed as absence of fibrillar material at 20 uM and 25 degreeC measured after 10 mins by phosphotungstic acid staining based TEM analysis.
Details: not given
For the molecule `CC(=O)c1c(O)c(C)c(O)c2c1OC1=CC(=O)/C(=C(/C)Nc3ccc(O)cn3)C(=O)[C@@]12C`, the inhibition entry was “inactive”.

A further data set is filed under the species Homo sapiens. Briefly: Inhibition of acetyl-PHF6 amide self-aggregation (unknown origin) in pH 7.4 phosphate buffer at 10 uM and 25 degreeC measured every 1 min for 120 mins under shaking condition by ThT fluorescence assay relative to control.
Details: not given
The method, boiled down: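 AcPHF6 dissolved in HFIP, dried overnight, 1 mM water stock used at once. Final 100 μM peptide, 20 μM ThT, 10 μM compound (≤0.1% DMSO) in 50 mM phosphate buffer pH 7.4, 25 °C. Ex 440/em 490 nm read each minute for 120 min, 10 s shaking (400 rpm) before each read. Inhibition from mean signal at 50–60 min; ≥3 wells; mean ± SD of three experiments; DMSO negative control.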
Take `CC(=O)c1c(O)c(C)c(O)c2c1OC1=CC(=O)/C(=C(/C)Nc3ccc(N(C)C)cc3)C(=O)[C@@]12C`: the inhibition is 48.1%.
Turning to `COc1ccc(-n2nc(C)c3c2C=C2Oc4c(C(C)=O)c(O)c(C)c(O)c4[C@@]2(C)C3=O)cn1`, the inhibition was 7.7%.
On to `COc1ccc(S(=O)(=O)n2nc(C)c3c2C=C2Oc4c(C(C)=O)c(O)c(C)c(O)c4[C@@]2(C)C3=O)cc1`, for which the inhibition entry is “inactive”.
As to `CC(=O)c1c(O)c(C)c(O)c2c1OC1=Cc3c(c(C)nn3-c3ccccn3)C(=O)[C@@]12C`, the inhibition stood at 17.1%.
Molecule `CC(=O)c1c(O)c(C)c(O)c2c1OC1=CC(=O)/C(=C(/C)Nc3ccc4scnc4c3)C(=O)[C@@]12C` gave an inhibition of 29.8%.
Regarding `CC(=O)c1c(O)c(C)c(O)c2c1OC1=CC(=O)/C(=C(/C)N)C(=O)[C@@]12C`, the inhibition result is “inactive”.
Turning to `CC(=O)c1c(O)c(C)c(O)c2c1OC1=Cc3c(c(C)nn3-c3nc4ccccc4[nH]3)C(=O)[C@@]12C`, the inhibition stood at 12.2%.
As for `CC(=O)c1c(O)c(C)c(O)c2c1OC1=Cc3c(c(C)nn3-c3ccccc3C(=O)O)C(=O)[C@@]12C`, the inhibition is 32.8%.
In the case of `CC(=O)c1c(O)c(C)c(O)c2c1OC1=CC(=O)/C(=C(/C)Nc3ccc(N4CCN(C)CC4)cc3)C(=O)[C@@]12C`, the inhibition was found to be 48.2%.
For the molecule `CC(=O)C1=C([O-])C=C2Oc3c(C(C)=O)c(O)c(C)c(O)c3[C@]2(C)C1=O.[Na+]`, the inhibition result is “inactive”.
For `CC(=O)c1c(O)c(C)c(O)c2c1OC1=CC(=O)/C(=C(/C)Nc3ccc4c(c3)ncn4C)C(=O)[C@@]12C`, the inhibition entry is “inactive”.
In the case of `CC(=O)c1c(O)c(C)c(O)c2c1OC1=Cc3c(c(C)nn3S(=O)(=O)c3ccccc3)C(=O)[C@@]12C`, the inhibition entry was “inactive”.
Molecule `CC(=O)c1c(O)c(C)c(O)c2c1OC1=CC(=O)/C(=C(/C)Nc3ccc(N)cn3)C(=O)[C@@]12C` came in with an inhibition of 46.4%.
As for `CC(=O)c1c(O)c(C)c(O)c2c1OC1=Cc3c(c(C)nn3-c3ccc(S(N)(=O)=O)cc3)C(=O)[C@@]12C`, the inhibition was determined as 46.8%.
Molecule `CC(=O)c1c(O)c(C)c(O)c2c1OC1=CC(=O)/C(=C(/C)Nc3ccc(C(=O)O)c(O)c3)C(=O)[C@@]12C` registered an inhibition of 27.6%.
On to `CC(=O)c1c(O)c(C)c(O)c2c1OC1=CC(=O)/C(=C(/C)Nc3cccc(N(C)C)c3)C(=O)[C@@]12C`, for which the inhibition came out at 11.3%.
`CC(=O)c1c(O)c(C)c(O)c2c1OC1=CC(=O)/C(=C(/C)Nc3cccc4cccnc34)C(=O)[C@@]12C`: the inhibition entry was “inactive”.
The molecule `CC(=O)c1c(O)c(C)c(O)c2c1OC1=Cc3c(c(C)nn3-c3ccc(F)cc3)C(=O)[C@@]12C` returned an inhibition of 26.9%.
On the same count and under the same terms, next, `CC(=O)c1c(O)c(C)c(O)c2c1OC1=Cc3c(c(C)nn3-c3nc4ccccc4s3)C(=O)[C@@]12C`: “inactive”; `CC(=O)c1c(O)c(C)c(O)c2c1OC1=Cc3c(c(C)nn3-c3cnccn3)C(=O)[C@@]12C`: 38%.
Consider `CC(=O)c1c(O)c(C)c(O)c2c1OC1=CC(=O)/C(=C(/C)N[C@@H](Cc3c[nH]c4ccccc34)C(=O)O)C(=O)[C@@]12C`, for which the inhibition was 47.6%.
The same measure, in the same setting: then `CC(=O)c1c(O)c(C)c(O)c2c1OC1=Cc3c(c(C)nn3-c3ccc(C(C)(C)C)cc3)C(=O)[C@@]12C`, with 22.3%; and `CC(=O)c1c(O)c(C)c(O)c2c1OC1=CC(=O)/C(=C(/C)Nc3ccc(C)cc3O)C(=O)[C@@]12C`, with 25.3%.
With `CC(=O)c1c(O)c(C)c(O)c2c1OC1=CC(=O)/C(=C(/C)NCCCCCO)C(=O)[C@@]12C`, the inhibition result was “inactive”.
The molecule `CC(=O)c1c(O)c(C)c(O)c2c1OC1=CC(=O)/C(=C(/C)Nc3ccc4c(ccn4C)c3)C(=O)[C@@]12C` returned an inhibition of 27.6%.
Same read-out and setting: next, `CC(=O)c1c(O)c(C)c(O)c2c1OC1=CC(=O)/C(=C(/C)Nc3cc(Cl)ccc3O)C(=O)[C@@]12C`: 22%; `CC(=O)c1c(O)c(C)c(O)c2c1OC1=Cc3c(c(C)nn3-c3ccc(S(C)(=O)=O)cc3)C(=O)[C@@]12C`: 28.7%.
With `COc1cc(N/C(C)=C2\C(=O)C=C3Oc4c(C(C)=O)c(O)c(C)c(O)c4[C@@]3(C)C2=O)cc(OC)c1OC`, the inhibition is 5.4%.
As to `CC(=O)c1c(O)c(C)c(O)c2c1OC1=Cc3c(c(C)nn3-c3ccc(C)nn3)C(=O)[C@@]12C`, the inhibition was found to be 40.9%.
As for `CC(=O)c1c(O)c(C)c(O)c2c1OC1=CC(=O)/C(=C(/C)Nc3cnc(N)cn3)C(=O)[C@@]12C`, the inhibition stood at 44.2%.
With `CC(=O)c1c(O)c(C)c(O)c2c1OC1=CC(=O)/C(=C(/C)Nc3ccc(Cl)cc3O)C(=O)[C@@]12C`, the inhibition stood at 48.4%.
As for `CC(=O)c1c(O)c(C)c(O)c2c1OC1=CC(=O)/C(=C(/C)Nc3ncccc3O)C(=O)[C@@]12C`, the inhibition was found to be 48%.
Molecule `O=c1c(O)c(-c2cc(O)c(O)c(O)c2)oc2cc(O)cc(O)c12` displayed an inhibition of 85.9%.
`CC(=O)c1c(O)c(C)c(O)c2c1OC1=Cc3c(c(C)nn3-c3cccnc3)C(=O)[C@@]12C`: the inhibition was determined as 29.8%.
With `CC(=O)c1c(O)c(C)c(O)c2c1OC1=CC(=O)/C(=C(/C)Nc3cc(C(C)(C)C)c(O)c(C(C)(C)C)c3)C(=O)[C@@]12C`, the inhibition result is “inactive”.
For `CC(=O)c1c(O)c(C)c(O)c2c1OC1=Cc3[nH]nc(C)c3C(=O)[C@@]12C`, the inhibition came to 22.5%.
In turn, `CC(=O)c1c(O)c(C)c(O)c2c1OC1=Cc3c(c(C)nn3-c3ccc(C#N)cc3)C(=O)[C@@]12C` displayed an inhibition of 20.1%.
On the same count and under the same terms, then `CC(=O)c1c(O)c(C)c(O)c2c1OC1=Cc3c(c(C)nn3-c3cccc(C(=O)O)c3)C(=O)[C@@]12C`, with 40.4%; and `CC(=O)c1c(O)c(C)c(O)c2c1OC1=CC(=O)/C(=C(/C)N[C@@H](Cc3ccccc3)C(=O)O)C(=O)[C@@]12C`, with “inactive”.
`CC(=O)c1c(O)c(C)c(O)c2c1OC1=Cc3c(c(C)nn3-c3cccc(F)c3)C(=O)[C@@]12C`: the inhibition was determined as 30.3%.
`CCOC(=O)c1ccc(-n2nc(C)c3c2C=C2Oc4c(C(C)=O)c(O)c(C)c(O)c4[C@@]2(C)C3=O)cc1` yielded an inhibition of 14.5%.
Turning to `CC(=O)c1c(O)c(C)c(O)c2c1OC1=Cc3c(c(C)nn3-c3n[nH]c(=O)c4ccccc34)C(=O)[C@@]12C`, the inhibition amounted to 9.3%.
`CC(=O)c1c(O)c(C)c(O)c2c1OC1=CC(=O)/C(=C(/C)Nc3cc(C)ccc3O)C(=O)[C@@]12C`: the inhibition came to 12.7%.
On to `COc1cccc(-n2nc(C)c3c2C=C2Oc4c(C(C)=O)c(O)c(C)c(O)c4[C@@]2(C)C3=O)c1`, for which the inhibition was found to be 24%.
In the case of `CC(=O)c1c(O)c(C)c(O)c2c1OC1=Cc3c(c(C)nn3-c3ccncc3)C(=O)[C@@]12C`, the inhibition amounted to 8.5%.
In the case of `CC(=O)c1c(O)c(C)c(O)c2c1OC1=Cc3c(c(C)nn3S(=O)(=O)c3ccc(C)cc3)C(=O)[C@@]12C`, the inhibition result is “inactive”.
`CC(=O)c1c(O)c(C)c(O)c2c1OC1=CC(=O)/C(=C(/C)Nc3ccc4[nH]ccc4c3)C(=O)[C@@]12C` returned an inhibition of 39.2%.
For the molecule `COc1ccc(-n2nc(C)c3c2C=C2Oc4c(C(C)=O)c(O)c(C)c(O)c4[C@@]2(C)C3=O)cc1`, the inhibition was 27.2%.
Consider `CC(=O)c1c(O)c(C)c(O)c2c1OC1=CC(=O)/C(=C(/C)Nc3cc(C(C)C)c(O)cc3C)C(=O)[C@@]12C`, for which the inhibition entry is “inactive”.
Take `CC(=O)c1c(O)c(C)c(O)c2c1OC1=CC(=O)/C(=C(/C)Nc3c(C)cc(O)cc3C)C(=O)[C@@]12C`: the inhibition result was “inactive”.
Still for that read-out and setting: then `CC(=O)c1c(O)c(C)c(O)c2c1OC1=CC(=O)/C(=C(/C)Nc3ccc(O)cn3)C(=O)[C@@]12C`, with 58.3%.

As usually defined, the inhibition is the relative decrease from the control value, in per cent.
